CHO parental Ca: counter-screen: ATP calcium response change in parental CHO cells; parental CHO-K1, ATP-induced calcium, Fluo-8 fluorescence; inhibition, % at 5.6 µM; 330,000 compounds, 0.63% hits; AID 463079;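 active means inhibition above that plate's mean sample inhibition plus 3 SD, cut at about 26% in these data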;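 further: 0% = ATP-challenged DMSO wells and 100% = DMSO wells without ATP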
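Measured by: calcium-sensitive Fluo-8 fluorescence / Test system: CHO parental line / Controls: ATP-challenged DMSO wells low, unchallenged DMSO wells high / Measure: % inhibition / Compound: single nominal dose of 5.6 µM per compound / Replicates: single well per compound, no replicates / Reagent: ATP as calcium-mobilizing challenge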
OX1R antag-1: blocks the human orexin 1 receptor. CHO/OX1R cells, Fluo-8 calcium fluorescence, orexin A. 330,000 compounds, 0.43% hits. inhibition, % at 5 µM. O43613;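 active means inhibition above its plate's threshold, mean inhibition of all tested compounds on the plate plus 3 SD, cut at about 37% in these data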;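 further: 0% = orexin A challenge wells and 100% = SB-334867-A antagonist wells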
GalR3 antag: blocks the human galanin receptor 3; O60755; inhibition, % at 3 µM; 360,000 compounds, 0.44% hits; HEK293 GalR3-CNG cAMP membrane potential fluorescence; galR3 body fused to GalR1 C-terminus;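 active means inhibition above the screen-wide average plus 3 SD, cut at about 13% in these data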;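 further: forskolin and galanin both at EC90 stimulate the cells; cAMP rise reported by CNG channel membrane potential dye signal; 0% = forskolin plus galanin with DMSO and 100% = forskolin alone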
Target sequence (O60755 1-299 limits assumed): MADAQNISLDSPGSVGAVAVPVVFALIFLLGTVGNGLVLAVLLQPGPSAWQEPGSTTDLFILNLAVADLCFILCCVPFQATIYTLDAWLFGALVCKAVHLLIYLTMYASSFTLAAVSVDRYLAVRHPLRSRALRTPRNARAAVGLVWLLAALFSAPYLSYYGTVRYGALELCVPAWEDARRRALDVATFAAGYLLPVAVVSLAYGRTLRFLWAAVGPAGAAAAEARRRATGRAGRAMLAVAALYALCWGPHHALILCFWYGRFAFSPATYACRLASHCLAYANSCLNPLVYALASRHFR
GPR7 antagonist: human neuropeptides B/W receptor 1 antagonism; P48145; GPR7-expressing cells, fluorescence antagonist assay; inhibition, % at 4.4 µM; 290,000 compounds, 1.1% hits; AID 1861; in the data active means inhibition above about 16%, passing the limit was not always enough;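 further: cells stimulated with the agonist NPW; 0% = agonist with vehicle and 100% = vehicle without agonist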
Target sequence (P48145 whole entry, looked up): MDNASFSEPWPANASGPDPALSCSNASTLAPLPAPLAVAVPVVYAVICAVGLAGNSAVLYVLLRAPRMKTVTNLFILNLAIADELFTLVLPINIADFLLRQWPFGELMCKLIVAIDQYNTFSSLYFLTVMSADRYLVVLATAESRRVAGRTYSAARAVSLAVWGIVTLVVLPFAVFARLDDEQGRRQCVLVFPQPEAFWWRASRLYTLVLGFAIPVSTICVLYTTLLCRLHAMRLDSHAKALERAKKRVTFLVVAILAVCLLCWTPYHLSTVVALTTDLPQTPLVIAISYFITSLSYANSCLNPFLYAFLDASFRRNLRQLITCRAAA
OX1R antag-2: antagonists of human orexin 1 receptor (OX1R); O43613; OX1R-expressing cells, FRET antagonist read-out; inhibition, % at 6.6 µM; 330,000 compounds, 1.8% hits; in the data active means inhibition mostly above about 38%, no sharp cut-off; inactive means mostly below about 40%;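 further: 0% = agonist challenge alone and 100% = reference antagonist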
The depositor's hits bear a star; . = no result shown. Compounds with a hit are over-represented: about 3.1% of the library has one in this group of screens.

SMILES | CHO parental Ca | OX1R antag-1 | GalR3 antag | GPR7 antagonist | OX1R antag-2
CCc1ccc(-c2cc(C)no2)cc1S(=O)(=O)NCc1ccc(OC)c(OC)c1 | -12 | -22 | -1 | 1 | 23
CN(CC(=O)Nc1ccccc1Br)C(=O)CCC1CCCC1 | -13 | -9 | -3 | 4 | 10
O=S(=O)(c1ccccc1Br)N(Cc1ccccc1)CC(O)COCc1ccccc1 (stereo not given) | -16 | 41 | -1 | . | 36*
CSc1ccc(/C=N/N(C)S(=O)(=O)c2ccc(C)cc2)cc1 | 63* | 7 | -10 | -20 | 15
Cc1cc(-c2ccc(C(C)C)c(S(=O)(=O)N3CCOc4ccccc43)c2)on1 | -5 | -8 | -3 | -17 | 23
Nc1nnc(CCS(=O)(=O)c2ccc(Cl)cc2)s1 | 5 | -6 | -6 | -8 | 7
Cc1ccccc1OCc1nnc(SC(C)C(=O)O)n1Cc1ccccc1 (stereo not given) | -20 | 4 | 0 | -2 | 63*
O=C(Nc1ccc(Cl)c(Cl)c1)OCc1cccnc1 | 76* | 40 | -1 | 8 | 75*
CCN1CCN(C2=C(NS(=O)(=O)c3ccc(C)cc3)C(=O)c3ccccc3C2=O)CC1 | -11 | -8 | -8 | -5 | 61*
N=c1c(C(=O)NCC2CCCO2)cc2c(=O)n3ccccc3nc2n1Cc1ccccc1 (stereo not given) | -18 | -3 | 1 | -14 | 51*
Cc1cccc(NC(=O)C(=O)NNC(=O)c2ccc(C(C)(C)C)cc2)c1 | 94* | 95* | -8 | -15 | 21
CN(C)CCN(C(=O)c1ccc2c(c1)OCCO2)c1nc2ccc(Cl)cc2s1 | -10 | -16 | -10 | -16 | 19
CN1CCN(S(=O)(=O)c2ccc(NC(=O)c3ccc(Br)s3)cc2)CC1 | -11 | -10 | 2 | 18* | -1
CCOC(=O)c1sc(NC(=O)CSc2n[nH]c(-c3ccccc3)n2)c(C#N)c1C | 40* | 46* | 1 | 1 | 39
COc1ccc(NC(=O)C2CCCN(S(=O)(=O)c3cccc4cccnc34)C2)c(OC)c1 (stereo not given) | -22 | -32 | -1 | -12 | 14
O=C(Nc1cc(Sc2ccccn2)cc([N+](=O)[O-])c1)c1cccc(Cl)c1 | -5 | -1 | -6 | 5 | 37
Cc1sc2ncnc(N3CCC(C(=O)NNC(=O)COc4ccc(Cl)cc4)CC3)c2c1C | . | . | -1 | . | .
O=C(C1CCN(S(=O)(=O)N2CCC3(CC2)OCCO3)CC1)N1CCN(Cc2ccccc2)CC1 | -10 | -14 | 0 | 21* | 8
Cc1ccc(NS(=O)(=O)c2cc(C(=O)Nc3cccc(N(C)S(C)(=O)=O)c3)ccc2C)c(C)c1 | 4 | 14 | 1 | 0 | 40
COc1ccc(NC(=O)/C=C/c2cc(Br)ccc2OC)cc1 | -22 | 36 | -3 | 2 | 83*
O=[N+]([O-])c1ccc(Sc2ncccn2)c([N+](=O)[O-])c1 | -3 | -8 | -1 | -4 | 67*
COc1cc(C2C3=C(COC3=O)OC(C)(C)Oc3cc4c(cc32)OCO4)cc(OC)c1OC (stereo not given) | . | . | -2 | . | .
COC(=O)C1=C(C)N(Cc2cccc(C(F)(F)F)c2)C(=NCc2ccc(C(F)(F)F)cc2)NC1c1ccccc1 (stereo not given) | . | . | -6 | . | .
CCCC(=O)c1ccc(N2CCN(C(=O)c3ccccc3Br)CC2)c(F)c1 | 52* | 32 | 0 | -10 | 41
CC(=O)c1cn(CC(=O)Nc2ccc(C)cc2C)c2ccccc12 | 26 | 16 | 2 | 7 | 40
SMILES | CHO parental Ca | OX1R antag-1 | GalR3 antag | GPR7 antagonist | OX1R antag-2
CC1=CCC(/C=N\Nc2nnc3c(n2)[nH]c2ccccc23)CC1 (stereo not given) | -6 | -12 | . | 1 | 55*
Cc1ccc(CNC(=O)CSc2ccc(-c3cccs3)nn2)cc1 | -22 | 0 | -1 | -10 | 51*
O=C(NN1CC(C(=O)OCc2ccc(Cl)cc2Cl)CC1=O)c1ccccc1 (stereo not given) | . | . | -3 | -8 | .
CC1(C)Cc2cccc(OCC(=O)OCc3nnc(-c4ccccc4)o3)c2O1 | -14 | -22 | -7 | . | 3
CCCCn1c(N)c(N(CC(C)C)C(=O)c2cc3c(s2)CCCCC3)c(=O)[nH]c1=O | -13 | -14 | -4 | . | 13
CC1CCN(C(=O)COC(=O)CSc2ccc(C(N)=O)cc2[N+](=O)[O-])CC1 | -18 | -18 | 1 | . | 63*
O=[N+]([O-])c1cc(S(=O)(=O)Nc2cccc(C(F)(F)F)c2)ccc1-n1nnc2ccccc21 | 43* | 45* | -3 | -8 | 88*
Cn1c(CCC(N)=O)nnc1SCC(=O)Nc1cc(S(=O)(=O)N2CCCC2)ccc1Cl | . | . | 0 | . | .
O=C(N/N=C/c1ccco1)c1cc(C2CC2)[nH]n1 | -10 | 5 | -6 | -13 | 2
CC1CC(C)CN(C(=O)COC(=O)c2cc([N+](=O)[O-])ccc2N2CCOCC2)C1 (stereo not given) | -12 | -49 | -3 | . | 53*
S=c1nc(-c2ccccc2)n(Cc2ccco2)c2c1CCCC2 | . | . | . | 20 | .
CC1C(=O)OC2C1CCC1(C)C3(C)C(=O)C=CC213 (stereo not given) | . | . | -1 | . | .
COC(=O)c1ccc(/C=C/C(=O)OCC(=O)Nc2sccc2C(N)=O)cc1 | 22 | 33 | . | . | 56*
COc1ccc(/C=C(/C(=O)c2cccs2)N2C=CC=CC2=C(C#N)C#N)cc1 | . | . | 0 | -1 | .
O=C(CSc1nc2ncc(Cl)cc2[nH]1)Nc1cccc(F)c1 | 4 | -14 | -6 | -19 | 47*
CCN(CC(=O)Nc1c(F)cccc1F)C(=O)C(C)SCc1nc2sc(C)c(C)c2c(=O)[nH]1 (stereo not given) | -14 | -15 | -3 | -17 | 67*
O=C(N/N=C/c1ccc(O)cc1)c1cc(-c2ccc3c(c2)OCO3)n[nH]1 | -15 | -17 | 2 | -7 | 42
O=c1cc(-c2ccccc2Cl)oc2c(NS(=O)(=O)c3cc(Cl)cc(Cl)c3O)ccc(O)c12 | 75* | 43 | . | 13 | 70*
COc1ccc(OC)c(S(=O)(=O)NCC2CCN(C(=O)C(=O)c3cc4ccccc4o3)CC2)c1 | . | . | -6 | . | .
Cc1cc(/C=N/Nc2ncnc(N)c2[N+](=O)[O-])c(C)n1-c1ccccc1 | -26 | -23 | -2 | -9 | 51*
CSCC[C@H]1COC[C@@H](Cc2ccccc2)N1c1ccccc1 | . | . | -4 | . | .
CC(C)CN(C(=O)COC(=O)c1ccc([N+](=O)[O-])s1)c1c(N)n(Cc2ccccc2)c(=O)[nH]c1=O | -5 | -11 | -2 | . | 28
COc1cc(CNCCc2c[nH]c3ccccc23)ccc1OCc1ccc(F)cc1 | 11 | 10 | -7 | 21* | 10
CCCNS(=O)(=O)c1cc2c3c(c1)CCN3C(=O)CC2 | -8 | 1 | -6 | -6 | 4
CCCCOc1ccc(OCCSc2nc3ccccc3n2CC(=O)O)cc1 | -9 | 8 | -10 | 27 | 16
CC1(C(=O)Nc2ccc3[nH]ncc3c2)CCN1C(=O)Cc1ccc(-c2ccccc2)cc1 (stereo not given) | . | . | -6 | . | .

Bioassay records from PubChem BioAssay.
